We go through two compounds from ChEMBL document CHEMBL1123566, “Synthesis and cardiac electrophysiological activity of 2- and 3-[(substituted phenyl)alkyl]quinuclidines. Structure-activity relationships” (1987).

“And” between values parts separate entries of the source, which are not always exact repeats. Equal values may be shown once.

For assay [1], the species on record is Canis familiaris. Briefly: In vitro electrophysiological evaluation in canine cardiac ventricular muscle reported as maximum % change for functional refractory period (FRP); concentration at which it occurred is 10 uM. Details: species or system Canis lupus familiaris, Muscle tissue. The gist of the method: (§1)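 Canine right ventricle and papillary muscle strips in oxygenated Tyrode's solution, fitted with stimulating and recording electrodes. The extra-stimulus conduction-interval method was adapted for in vitro use. FRP and CT were read from a conduction-interval curve before and after various compound concentrations, and expressed as percent change from control. Compounds were taken from 10 mM deionized-water stock into Tyrode's. Each strip was used once as its own control.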

For assay [2], the species on record is Canis familiaris. Briefly: In vitro electrophysiological evaluation in canine cardiac Purkinje fibres reported as % change for action potential duration at a concentration of 10 uM. In kind it is functional, Canis lupus familiaris, Purkinje fiber. The gist of the method: (§2)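 Canine cardiac Purkinje fibres, intracellular microelectrode recording, paced at a basic cycle length of 1 s. APD95 and Vmax read simultaneously. Compound: 10 mM stock in deionized water, diluted into Tyrode's solution, tested over the stated concentration range. Each fibre used once as its own control. Result is % change from control, given at 10 µM or as the maximum with its concentration. M = <10% decrease or an increase in Vmax.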

Assay [3] is filed under the species Canis familiaris. Briefly: In vitro electrophysiological evaluation in canine cardiac ventricular muscle reported as % change for the functional refractory period (FRP) at 10 uM. Details: species or system Canis lupus familiaris, Muscle tissue. An outline of the steps:
as §1

The species named for assay [4] is Canis familiaris. Briefly: In vitro electrophysiological evaluation in canine cardiac ventricular muscle reported as maximum % change for conduction time(CT); Minimal (<10% decrease or increase in […]). The assay is classed as functional, Canis lupus familiaris, Muscle tissue. An outline of the steps:
as §1

The species entered for assay [5] is Canis familiaris. Briefly: In vitro electrophysiological evaluation in canine cardiac Purkinje fibres reported as percent change Vmax at 10 uM at concentration range of 0.1-100 uM; Minimal (<10% decrease or increase in Vmax). The assay is classed as functional, organism-based. The conditions noted are these: Canis lupus familiaris, Purkinje fiber. The gist of the method: as §2

The species entered for assay [6] is Canis familiaris. Briefly: In vitro electrophysiological activity in canine cardiac occurred is 100 uM. In kind it is functional, Canis lupus familiaris, Heart.
Assay [7] is filed under the species Canis familiaris. Briefly: In vitro electrophysiological evaluation in canine cardiac Purkinje fibres reported as % change for action potential duration at 10 uM at 0.1-100 uM concentration range. The assay is classed as functional, Canis lupus familiaris, Purkinje fiber. An outline of the steps:
as §2

The species entered for assay [8] is Canis familiaris. Briefly: In vitro electrophysiological evaluation in canine cardiac ventricular muscle reported as % change for conduction time(CT) at 10 uM; Minimal (<10% decrease or increase in Vmax). In kind it is functional, Canis lupus familiaris, Muscle tissue. An outline of the steps:
as §1

The species entered for assay [9] is Canis familiaris. Briefly: In vitro electrophysiological evaluation in canine cardiac Purkinje fibres reported as maximum percent change Vmax concentration range of 0.1-100 uM; Minimal (<10% decrease or increase in Vmax). The conditions noted are these: Canis lupus familiaris; Purkinje fiber. The assay is classed as functional. An outline of the steps: as §2

Assay [10] is filed under the species Canis familiaris. Briefly: In vitro electrophysiological evaluation in canine cardiac ventricular muscle reported as % change for the functional refractory period (FRP) at 10 uM at concentration range of 0.1-100 uM. Details: species or system Canis lupus familiaris, Muscle tissue. The gist of the method: as §1
The species named for assay [11] is Canis familiaris. Briefly: In vitro electrophysiological evaluation in canine cardiac ventricular muscle reported as % change for conduction time(CT) at 10 uM at 0.1-100 uM concentration range; Minimal (<10% decrease or increase in CT). In kind it is functional, Canis lupus familiaris, Muscle tissue.
Assay [12] is filed under the species Canis familiaris. Briefly: In vitro electrophysiological evaluation in canine cardiac ventricular muscle reported as maximum % change for functional refractory period (FRP) at 0.1-100 uM concentration range; concentration at which it occurred is 100 uM. On the set-up: species or system Canis lupus familiaris, Muscle tissue. An outline of the steps:
as §1

For assay [13], the species on record is Canis familiaris. Briefly: In vitro electrophysiological evaluation in canine cardiac ventricular muscle reported as maximum % change for conduction time(CT) at […] concentration range; Minimal (<10% decrease or increase in CT). The assay is classed as functional, Canis lupus familiaris, Muscle tissue. An outline of the steps:
as §1

For assay [14], the species on record is Canis familiaris. Briefly: In vitro electrophysiological evaluation in canine cardiac Purkinje fibres reported as percent change Vmax at 10 uM at concentration range of 1-100 uM; Minimal (<10% decrease or increase in V max). In kind it is functional. The conditions noted are these: Canis lupus familiaris, Purkinje fiber. An outline of the steps:
as §2

The species named for assay [15] is Canis familiaris. Briefly: In vitro electrophysiological evaluation in canine cardiac Purkinje fibres reported as maximum percent change Vmax concentration range of 1-100 uM; Minimal (<10% decrease or increase in V max). In kind it is functional. To be noted: Canis lupus familiaris; Purkinje fiber. An outline of the steps:
as §2

The species entered for assay [16] is Canis familiaris. Briefly: In vitro electrophysiological evaluation in canine cardiac occurred is 100 uM. In kind it is functional. The conditions noted are these: Canis lupus familiaris; Heart.
The species named for assay [17] is Canis familiaris. Briefly: In vitro electrophysiological evaluation in canine cardiac Purkinje fibres reported as % change for action potential duration at 10 uM at 1-100 uM concentration range. The assay is classed as functional, Canis lupus familiaris, Purkinje fiber. The gist of the method: as §2

Consider `Cl.O=C1C2CCN(CC2)C1CCCc1ccccc1` (centres undefined), for which the FRP in assay [1] and in assay [3] was 5% each time. Also, the APD95 in assay [2] was -6%; in assay [6], -38% and -35%; in assay [7] it was 1%. Also, the CT in [4] and in [8] was below 10% each time. Besides, the Vmax in [5] and in assay [9] was below 10% throughout.
Turning to `CCOC(=O)C(CC1C(=O)C2CCN1CC2)C(=O)c1ccc(Cl)c([N+](=O)[O-])c1.Cl` (centres undefined), the FRP in assay [10] turned out to be 17%; in assay [12] it was 20%. For the same compound, the CT in [11] and in assay [13] was below 10% in each case. Also, the APD95 is 0% in assay [2]; -2% and -7% in assay [6]; -2% in assay [17]. In addition, the Vmax is below 10% in assay [14], below 10% in assay [15] and -12% in [16].
